ChEMBL document CHEMBL1139999, “Discovery of pyrazine carboxamide CB1 antagonists: the introduction of a hydroxyl group improves the pharmaceutical properties and in vivo efficacy of the series” (Bioorg Med Chem Lett, 2007)
pKi: −log10 of the molar value. ≈ marks a conversion by molar mass, not a printed value. Calls of active or inactive are those of the source. No cut-off for these calls is given here.

Key:
[1] = Ratio of drug level in brain to plasma in Sprague-Dawley rat at 30 mg/kg, po after 4 hrs; format: ADME, organism-based; parameters: dose 30 mg/kg, route oral; conditions: read-out: Drug uptake
Summary of the method: (§1)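 Male Sprague–Dawley rats dosed orally at 30 mg/kg as a suspension in 0.5% Methocel/1% Tween 80/water. Plasma and brain levels measured, with brain concentration and brain/plasma ratio taken at 4 h. AUC covers 0–4 h. Values are averages of n = 2 rats.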

[2] = Average Tmax in Sprague-Dawley rat at 30 mg/kg, po; format: ADME, organism-based; parameters: dose 30 mg/kg, route oral; conditions: in vivo; summary of the method: as §1
Cannabinoid receptor 1 [3] = molecular target: Cannabinoid receptor 1 (Rattus norvegicus, UniProt P20272); test: Binding affinity to rat CB1 receptor
[4] = Drug level in Sprague-Dawley rat brain at 30 mg/kg, po after 4 hrs; format: ADME, organism-based; parameters: dose 30 mg/kg, route oral; conditions: read-out: Drug uptake; summary of the method: as §1
Cannabinoid receptor 1 [5] = molecular target: T1, Cannabinoid receptor 1 (Homo sapiens, UniProt P21554); test: Binding affinity to human CB1 receptor
[6] = AUC(0 to 4 hrs) in Sprague-Dawley rat at 30 mg/kg, po; format: ADME, organism-based; parameters: time < 4 hr, dose 30 mg/kg, route oral; conditions: plasma; summary of the method: as §1
Cannabinoid receptor 1 [7] = molecular target: T1, Cannabinoid receptor 1; test: Binding affinity to human CB1 receptor at 13 uM
[8] = Aqueous solubility at pH 6.5; format: physicochemical
[9] = AUC(0 to 4 hrs) in Sprague-Dawley rat at 10 mg/kg, po; format: ADME, organism-based; parameters: time < 4 hr, dose 10 mg/kg, route oral; conditions: plasma
Summary of the method: (§2)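 Oral PK in male Sprague-Dawley rats dosed at 10 mg/kg. Plasma sampled over 0–4 h for AUC(0–4h) and Tmax. Brain and plasma concentrations were taken at 4 h to give the brain/plasma ratio. Values are averages of n = 2 rats.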

[10] = Ratio of drug level in brain to plasma in Sprague-Dawley rat at 10 mg/kg, po after 4 hrs; format: ADME, organism-based; parameters: dose 10 mg/kg, route oral; conditions: read-out: BPR; summary of the method: as §2
[11] = Drug level in Sprague-Dawley rat brain at 10 mg/kg, po after 4 hrs; format: ADME, organism-based; parameters: dose 10 mg/kg, route oral; conditions: read-out: Drug uptake; summary of the method: as §2
[12] = Average Tmax in Sprague-Dawley rat at 10 mg/kg, po; format: ADME, organism-based; parameters: dose 10 mg/kg, route oral; conditions: in vivo; summary of the method: as §2
Rattus norvegicus [13] = test: Change in food intake in Sprague-Dawley rat at 10 mg/kg, po; format: functional, organism-based; parameters: dose 10 mg/kg
Summary of the method: (§3)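 Ad libitum-fed rats trained to operate a lever to obtain food were dosed orally at 10 or 30 mg/kg. Cumulative food intake was measured at 4 h versus vehicle-treated controls, with significance testing (p < 0.05).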

Rattus norvegicus [14] = test: Change in food intake in Sprague-Dawley rat at 30 mg/kg, po after 4 hrs; format: functional; summary of the method: as §3
Rattus norvegicus [15] = test: Reduction in feeding in food deprived Sprague-Dawley rat feeding model at 10 mg/kg, po after 4 hrs; format: functional; parameters: scale not given: the % may be the effect or the level left
Summary of the method: (§4)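 Rats were fasted and then dosed orally at 10 mg/kg. Food was reintroduced 30 min after dosing, and refeeding was quantified versus vehicle-treated animals at 2, 4 and 24 h post-dose. Locomotor activity was also monitored.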

Rattus norvegicus [16] = test: Reduction in feeding in food deprived Sprague-Dawley rat feeding model at 10 mg/kg, po after 2 hrs; format: functional; parameters: scale not given: the % may be the effect or the level left; summary of the method: as §4
Rattus norvegicus [17] = test: Reduction in feeding in food deprived Sprague-Dawley rat feeding model at 10 mg/kg, po after 24 hrs; format: functional; parameters: scale not given: the % may be the effect or the level left; summary of the method: as §4

T1 sequence (P21554 whole entry): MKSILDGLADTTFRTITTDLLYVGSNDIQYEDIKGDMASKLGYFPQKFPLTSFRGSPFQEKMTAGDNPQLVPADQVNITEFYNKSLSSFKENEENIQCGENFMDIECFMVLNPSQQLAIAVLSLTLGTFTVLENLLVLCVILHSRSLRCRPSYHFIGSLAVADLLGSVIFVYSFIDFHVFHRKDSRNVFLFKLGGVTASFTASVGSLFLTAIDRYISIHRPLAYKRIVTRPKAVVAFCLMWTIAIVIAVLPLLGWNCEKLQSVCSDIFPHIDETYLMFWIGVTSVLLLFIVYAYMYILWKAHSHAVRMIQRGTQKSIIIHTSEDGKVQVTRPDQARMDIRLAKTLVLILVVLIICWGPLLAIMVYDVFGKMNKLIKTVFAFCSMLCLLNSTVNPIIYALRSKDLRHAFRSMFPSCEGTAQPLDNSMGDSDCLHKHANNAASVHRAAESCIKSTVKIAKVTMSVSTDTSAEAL
Chain of Cannabinoid receptor 1 (Rattus norvegicus, UniProt P20272) (P20272 whole entry): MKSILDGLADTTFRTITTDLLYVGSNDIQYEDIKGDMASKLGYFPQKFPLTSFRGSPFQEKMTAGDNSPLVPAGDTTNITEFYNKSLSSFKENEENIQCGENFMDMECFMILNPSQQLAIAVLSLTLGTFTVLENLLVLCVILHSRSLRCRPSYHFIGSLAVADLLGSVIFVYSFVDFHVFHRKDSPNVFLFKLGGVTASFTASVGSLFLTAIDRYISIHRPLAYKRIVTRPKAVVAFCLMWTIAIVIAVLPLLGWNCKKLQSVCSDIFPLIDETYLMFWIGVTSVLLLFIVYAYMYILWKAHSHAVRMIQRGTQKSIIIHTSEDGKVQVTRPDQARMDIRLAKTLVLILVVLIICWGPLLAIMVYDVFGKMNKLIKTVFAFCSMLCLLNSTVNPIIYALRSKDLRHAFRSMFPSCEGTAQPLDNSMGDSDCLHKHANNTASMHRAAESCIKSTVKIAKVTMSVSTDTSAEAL

In the case of `Cc1ccc(-c2ncc(C(=O)NCCCc3ccccc3)nc2-c2ccc(C)cc2)cc1`, the Kp at 4 h [1] was 0.4, the Tmax [2] was 2 h and the pKi (Cannabinoid receptor 1 [3]) was 7.10. For the same compound, the concentration at 4 h [4] was 34 nM, the pKi (Cannabinoid receptor 1 [5]) was 7.74 and the AUC(0-t) at 4 h [6] was 0.256 µM·h.

Compound `Cc1ccc(-c2ncc(C(=O)Nc3ccccc3)nc2-c2ccc(C)cc2)cc1` has a pKi (Cannabinoid receptor 1 [5]) of 6.29.

With `Cc1ccc(-c2ncc(C(=O)NCCOc3ccccc3)nc2-c2ccc(C)cc2)cc1` the pKi (Cannabinoid receptor 1 [5]) was 6.20.

Work on `Cc1ccc(-c2ncc(C(=O)N(C)Cc3ccccc3)nc2-c2ccc(C)cc2)cc1` yielded a pKi (Cannabinoid receptor 1 [5]) of 6.96.

With `Cc1ccc(-c2ncc(C(=O)N[C@@H]3CCCC[C@H]3CO)nc2-c2ccc(C)cc2)cc1` the pKi (Cannabinoid receptor 1 [5]) was 7.30.

Work on `Cc1ccc(-c2ncc(C(=O)N[C@H](CO)C(C)C)nc2-c2ccc(C)cc2)cc1` yielded a pKi (Cannabinoid receptor 1 [5]) of 6.63.

Work on `CNC(=O)c1cnc(-c2ccc(C)cc2)c(-c2ccc(C)cc2)n1` yielded a pKi (Cannabinoid receptor 1 [5]) of 5.41.

`Cc1ccc(-c2ncc(C(=O)NCC3CC3)nc2-c2ccc(C)cc2)cc1` gave a pKi (Cannabinoid receptor 1 [5]) of 6.75.

Work on `Cc1ccc(-c2ncc(C(=O)N3CCNC(=O)C3)nc2-c2ccc(C)cc2)cc1` yielded an inhibition (Cannabinoid receptor 1 [7]) of 29%.

In the case of `CC(C)C[C@@H](COP(=O)(O)O)NC(=O)c1cnc(-c2ccc(Cl)cc2)c(-c2ccc(Cl)cc2)n1`, the solubility [8] was 430 µg/mL (≈ 820 µM).

With `Cc1ccc(-c2ncc(C(=O)NC(C)CCc3ccccc3)nc2-c2ccc(C)cc2)cc1` (configuration not stated) the pKi (Cannabinoid receptor 1 [5]) was 8.30.

`Cc1ccc(-c2ncc(C(=O)NCC3CCCCC3)nc2-c2ccc(C)cc2)cc1` showed a pKi (Cannabinoid receptor 1 [5]) of 7.23.

Compound `Cc1ccc(-c2ncc(C(=O)N[C@@H](C(N)=O)c3ccccc3)nc2-c2ccc(C)cc2)cc1` has a pKi (Cannabinoid receptor 1 [5]) of 6.62.

For `Cc1ccc(-c2ncc(C(=O)N[C@@H](CC(C)C)C(N)=O)nc2-c2ccc(C)cc2)cc1`, the pKi (Cannabinoid receptor 1 [5]) was 6.98.

`Cc1ccc(-c2ncc(C(=O)NCCCN(C)c3ccccc3)nc2-c2ccc(C)cc2)cc1` showed a pKi (Cannabinoid receptor 1 [5]) of 7.60.

In the case of `Cc1ccc(-c2ncc(C(=O)NC3CCNC3=O)nc2-c2ccc(C)cc2)cc1` (configuration not stated), the inhibition (Cannabinoid receptor 1 [7]) was 46%.

For `Cc1ccc(-c2ncc(C(=O)N[C@H]3CC[C@H](O)CC3)nc2-c2ccc(C)cc2)cc1`, the inhibition (Cannabinoid receptor 1 [7]) was 54%.

`Cc1ccc(-c2ncc(C(=O)N[C@@H](CO)CC(C)C)nc2-c2ccc(C)cc2)cc1` showed a pKi (Cannabinoid receptor 1 [5]) of 6.34.

Work on `CCC(COCc1ccccc1)NC(=O)c1cnc(-c2ccc(C)cc2)c(-c2ccc(C)cc2)n1` (configuration not stated) yielded a pKi (Cannabinoid receptor 1 [5]) of 6.69.

`CC(C)C[C@@H](CO)NC(=O)c1cnc(-c2ccc(Cl)cc2)c(-c2ccc(Cl)cc2)n1` gave an AUC(0-t) at 4 h [9] of 0.736 µM·h, a Kp at 4 h [10] of 3.1 and a pKi (Cannabinoid receptor 1 [3]) of 7.52. It also gave a concentration at 4 h [11] of 491 nM, a pKi (Cannabinoid receptor 1 [5]) of 7.85 and a Tmax [12] of 1 h.

With `CCNC(=O)c1cnc(-c2ccc(C)cc2)c(-c2ccc(C)cc2)n1` the pKi (Cannabinoid receptor 1 [5]) was 5.62.

In the case of `Cc1ccc(-c2ncc(C(=O)N3CCC(O)CC3)nc2-c2ccc(C)cc2)cc1`, the inhibition (Cannabinoid receptor 1 [7]) was 38%.

Compound `CCCC(CO)NC(=O)c1cnc(-c2ccc(C)cc2)c(-c2ccc(C)cc2)n1` (configuration not stated) has a pKi (Cannabinoid receptor 1 [5]) of 6.80.

`Cc1ccc(-c2ncc(C(=O)NN3CCCCC3)nc2-c2ccc(C)cc2)cc1` gave a pKi (Cannabinoid receptor 1 [5]) of 7.28.

With `Cc1ccc(-c2ncc(C(=O)N[C@@H]3CCCC[C@@H]3O)nc2-c2ccc(C)cc2)cc1` the pKi (Cannabinoid receptor 1 [5]) was 6.52.

Compound `Cc1ccc(-c2ncc(C(=O)NC(C)COc3c(C)cccc3C)nc2-c2ccc(C)cc2)cc1` (configuration not stated) has a pKi (Cannabinoid receptor 1 [5]) of 7.41.

With `Cc1ccc(-c2ncc(C(=O)N[C@H](CO)CC(C)C)nc2-c2ccc(C)cc2)cc1` the Activity (Rattus norvegicus [13]) was “inactive”, the Activity (Rattus norvegicus [14]) was 34% and the AUC(0-t) at 4 h [9] was 0.541 µM·h. The Kp at 4 h [10] was 3, the pKi (Cannabinoid receptor 1 [3]) was 7.46 and the concentration at 4 h [11] was 306 nM. It also gave an Activity (Rattus norvegicus [15]) of 32%, a pKi (Cannabinoid receptor 1 [5]) of 7.35 and an Activity (Rattus norvegicus [16]) of 37%. It also gave a Tmax [12] of 1 h and an Activity (Rattus norvegicus [17]) of 16%.

Compound `Cc1ccc(-c2ncc(C(=O)NC(C)C)nc2-c2ccc(C)cc2)cc1` has a pKi (Cannabinoid receptor 1 [5]) of 6.18.

For `Cc1ccc(-c2ncc(C(=O)NC3Cc4ccccc4C3O)nc2-c2ccc(C)cc2)cc1` (configuration not stated), the pKi (Cannabinoid receptor 1 [5]) was 7.48.

With `Cc1ccc(-c2ncc(C(=O)NCCO)nc2-c2ccc(C)cc2)cc1` the pKi (Cannabinoid receptor 1 [5]) was 5.07.

`Cc1ccc(-c2ncc(C(=O)N[C@@H](CO)C(C)C)nc2-c2ccc(C)cc2)cc1` showed a pKi (Cannabinoid receptor 1 [5]) of 6.50.

`Cc1ccc(-c2ncc(C(=O)N[C@@H]3CCCC[C@@H]3CO)nc2-c2ccc(C)cc2)cc1` gave a pKi (Cannabinoid receptor 1 [5]) of 6.78.
